Source: ChEMBL document CHEMBL3588757, “Structure-based design, synthesis and biological testing of piperazine-linked bis-epipodophyllotoxin etoposide analogs” (Bioorg Med Chem, 2015)

What was measured:
Format in all cases: functional
SK-MEL-28 = test: Cytotoxicity against human SK-MEL-28 cells assessed as cell growth at 50 uM by SRB assay; conditions: read-out: Activity
PC-3 [1] = test: Cytotoxicity against human PC3 cells assessed as cell growth at 50 uM by SRB assay; conditions: read-out: Activity
HCT-116 = test: Cytotoxicity against human HCT116 cells by SRB assay
In short: (§1)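 Measured in the NCI-60 human tumour cell line panel using five-dose testing. Growth was recorded at each dose for each cell line, and a GI50 was derived for each line.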

HCT-15 [2] = test: Cytotoxicity against human HCT15 cells by SRB assay; in short: as §1
SF-295 = test: Cytotoxicity against human SF295 cells assessed as cell growth at 0.005 uM by SRB assay; conditions: read-out: Activity
SF-268 = test: Cytotoxicity against human SF268 cells by SRB assay
In short: (§2)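 NCI-60 panel screen; 5-dose testing giving GI50 per cell line, plus a single 10 µM one-dose test. Method details not given beyond the NCI screen.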

MCF7 = test: Cytotoxicity against human MCF7 cells by SRB assay; in short: as §2
OVCAR-8 = test: Cytotoxicity against human OVCAR8 cells assessed as cell growth at 5 uM by SRB assay; conditions: read-out: Activity
HL-60(TB) = test: Cytotoxicity against human HL-60(TB) cells assessed as cell growth at 0.005 uM by SRB assay; conditions: read-out: Activity; in short: as §1
MDA-MB-468 = test: Cytotoxicity against human MDA-MB-468 cells assessed as cell growth at 5 uM by SRB assay; conditions: read-out: Activity
LOX IMVI = test: Cytotoxicity against human LOXIMVI cells assessed as cell growth at 0.005 uM by SRB assay; conditions: read-out: Activity
HOP-92 [3] = test: Cytotoxicity against human HOP92 cells assessed as cell growth at 0.005 uM by SRB assay; conditions: read-out: Activity; in short: as §1
DU-145 [4] = test: Cytotoxicity against human DU145 cells assessed as cell growth at 0.05 uM by SRB assay; conditions: read-out: Activity; in short: as §1
SN12C = test: Cytotoxicity against human SN12C cells assessed as cell growth at 0.5 uM by SRB assay; conditions: read-out: Activity
CAKI-1 = test: Cytotoxicity against human Caki1 cells assessed as cell growth at 0.5 uM by SRB assay; conditions: read-out: Activity
NCI-H23 [5] = test: Cytotoxicity against human NCI-H23 cells by SRB assay; in short: as §2
OVCAR-5 [6] = test: Cytotoxicity against human OVCAR5 cells assessed as cell growth at 5 uM by SRB assay; conditions: read-out: Activity
COLO 205 [7] = test: Cytotoxicity against human COLO205 cells assessed as cell growth at 0.5 uM by SRB assay; conditions: read-out: Activity
PC-3 [8] = test: Cytotoxicity against human PC3 cells by SRB assay; in short: as §2
IGROV-1 [9] = test: Cytotoxicity against human IGROV1 cells assessed as cell growth at 0.005 uM by SRB assay; conditions: read-out: Activity; in short: as §1
BT-549 = test: Cytotoxicity against human BT549 cells assessed as cell growth at 5 uM by SRB assay; conditions: read-out: Activity
IGROV-1 [10] = test: Cytotoxicity against human IGROV1 cells assessed as cell growth at 0.5 uM by SRB assay; conditions: read-out: Activity; in short: as §1
HCT-15 [11] = test: Cytotoxicity against human HCT15 cells assessed as cell growth at 0.005 uM by SRB assay; conditions: read-out: Activity; in short: as §1
OVCAR-5 [12] = test: Cytotoxicity against human OVCAR5 cells by SRB assay; in short: as §2
SF-539 = test: Cytotoxicity against human SF539 cells assessed as cell growth at 5 uM by SRB assay; conditions: read-out: Activity
CCRF-CEM = test: Cytotoxicity against human CCRF-CEM cells assessed as cell growth at 0.5 uM by SRB assay; conditions: read-out: Activity
NCI-H23 [13] = test: Cytotoxicity against human NCI-H23 cells assessed as cell growth at 0.05 uM by SRB assay; conditions: read-out: Activity
HOP-62 [14] = test: Cytotoxicity against human HOP62 cells assessed as cell growth at 0.5 uM by SRB assay; conditions: read-out: Activity; in short: as §1
A498 = test: Cytotoxicity against human A498 cells assessed as cell growth at 0.5 uM by SRB assay; conditions: read-out: Activity
DU-145 [15] = test: Cytotoxicity against human DU145 cells assessed as cell growth at 0.5 uM by SRB assay; conditions: read-out: Activity; in short: as §1
HOP-62 [16] = test: Cytotoxicity against human HOP62 cells assessed as cell growth at 0.05 uM by SRB assay; conditions: read-out: Activity; in short: as §1
ACHN = test: Cytotoxicity against human ACHN cells assessed as cell growth at 0.005 uM by SRB assay; conditions: read-out: Activity
HOP-92 [17] = test: Cytotoxicity against human HOP92 cells assessed as cell growth at 0.5 uM by SRB assay; conditions: read-out: Activity; in short: as §1
COLO 205 [18] = test: Cytotoxicity against human COLO205 cells by SRB assay
SK-MEL-5 [19] = test: Cytotoxicity against human SK-MEL-5 cells assessed as cell growth at 0.5 uM by SRB assay; conditions: read-out: Activity
SK-MEL-5 [20] = test: Cytotoxicity against human SK-MEL-5 cells assessed as cell growth at 5 uM by SRB assay; conditions: read-out: Activity
MDA-MB-435 = test: Cytotoxicity against human MDA-MB-435 cells by SRB assay; in short: as §2
SK-OV-3 = test: Cytotoxicity against human SKOV3 cells assessed as cell growth at 0.05 uM by SRB assay; conditions: read-out: Activity
[21] = read-out: LC50 (the source's name)
[22] = read-out: pLC50 (the source's name) (converted)

COc1cc([C@@H]2c3cc4c(cc3[C@@H](NC(=O)CN3CCN(CCCCCCCCCCN5CCN(CC(=O)N[C@@H]6c7cc8c(cc7[C@@H](c7cc(OC)c(O)c(OC)c7)[C@H]7C(=O)OC[C@@H]76)OCO8)CC5)CC3)[C@H]3COC(=O)[C@H]23)OCO4)cc(OC)c1O
growth at 50 µM (SK-MEL-28): -83%
growth at 50 µM (PC-3 [1]): -51%
GI50 (HCT-116; read-out: GI50): 1000 nM
CC50 (HCT-116; [21]): 46500 nM
TGI (HCT-116; read-out: TGI): 3460 nM
GI50 (HCT-116; read-out: pGI50 (converted)): 1000 nM
CC50 (HCT-116; [22]): 46800 nM
TGI (HCT-116; read-out: pTGI (converted)): 3470 nM
GI50 (HCT-15 [2]; read-out: GI50): 359 nM
CC50 (HCT-15 [2]; [21]): 3390 nM
TGI (HCT-15 [2]; read-out: TGI): 1240 nM
GI50 (HCT-15 [2]; read-out: pGI50 (converted)): 363 nM
CC50 (HCT-15 [2]; [22]): 3390 nM
TGI (HCT-15 [2]; read-out: pTGI (converted)): 1230 nM
growth at 0.005 µM (SF-295): 92%
GI50 (SF-268; read-out: GI50): 452 nM
CC50 (SF-268; [21]): > 50000 nM
TGI (SF-268; read-out: TGI): 1940 nM
GI50 (SF-268; read-out: pGI50 (converted)): 457 nM
CC50 (SF-268; [22]): > 50100 nM
TGI (SF-268; read-out: pTGI (converted)): 1950 nM
GI50 (MCF7; read-out: GI50): 114 nM
CC50 (MCF7; [21]): 37400 nM
TGI (MCF7; read-out: TGI): 8500 nM
GI50 (MCF7; read-out: pGI50 (converted)): 115 nM
CC50 (MCF7; [22]): 37200 nM
TGI (MCF7; read-out: pTGI (converted)): 8510 nM
growth at 5 µM (OVCAR-8): -28%
growth at 0.005 µM (HL-60(TB)): 96%
growth at 5 µM (MDA-MB-468): -29%
growth at 0.005 µM (LOX IMVI): 86%
growth at 0.005 µM (HOP-92 [3]): 91%
growth at 0.05 µM (DU-145 [4]): 77%
growth at 0.5 µM (SN12C): 27%
growth at 0.5 µM (CAKI-1): 81%
GI50 (NCI-H23 [5]; read-out: GI50): 181 nM
CC50 (NCI-H23 [5]; [21]): 9300 nM
TGI (NCI-H23 [5]; read-out: TGI): 1320 nM
GI50 (NCI-H23 [5]; read-out: pGI50 (converted)): 182 nM
CC50 (NCI-H23 [5]; [22]): 9330 nM
TGI (NCI-H23 [5]; read-out: pTGI (converted)): 1320 nM
growth at 5 µM (OVCAR-5 [6]): 5%
growth at 0.5 µM (COLO 205 [7]): 72%
GI50 (PC-3 [8]; read-out: GI50): 903 nM
CC50 (PC-3 [8]; [21]): 47700 nM
TGI (PC-3 [8]; read-out: TGI): 8940 nM
GI50 (PC-3 [8]; read-out: pGI50 (converted)): 912 nM
CC50 (PC-3 [8]; [22]): 47900 nM
TGI (PC-3 [8]; read-out: pTGI (converted)): 8910 nM
growth at 0.005 µM (IGROV-1 [9]): 90%
growth at 5 µM (BT-549): -66%
growth at 0.5 µM (IGROV-1 [10]): 44%
growth at 0.005 µM (HCT-15 [11]): 99%
GI50 (OVCAR-5 [12]; read-out: GI50): 830 nM
CC50 (OVCAR-5 [12]; [21]): 19500 nM
TGI (OVCAR-5 [12]; read-out: TGI): 5650 nM
GI50 (OVCAR-5 [12]; read-out: pGI50 (converted)): 832 nM
CC50 (OVCAR-5 [12]; [22]): 19500 nM
TGI (OVCAR-5 [12]; read-out: pTGI (converted)): 5620 nM
growth at 5 µM (SF-539): -88%
growth at 0.5 µM (CCRF-CEM): 4%
growth at 0.05 µM (NCI-H23 [13]): 81%
growth at 0.5 µM (HOP-62 [14]): 23%
growth at 0.5 µM (A498): 51%
growth at 0.5 µM (DU-145 [15]): 22%
growth at 0.05 µM (HOP-62 [16]): 48%
growth at 0.005 µM (ACHN): 100%
growth at 0.5 µM (HOP-92 [17]): 21%
GI50 (COLO 205 [18]; read-out: GI50): 906 nM
CC50 (COLO 205 [18]; [21]): > 50000 nM
TGI (COLO 205 [18]; read-out: TGI): 3520 nM
GI50 (COLO 205 [18]; read-out: pGI50 (converted)): 912 nM
CC50 (COLO 205 [18]; [22]): > 50100 nM
TGI (COLO 205 [18]; read-out: pTGI (converted)): 3550 nM
growth at 0.5 µM (SK-MEL-5 [19]): 83%
growth at 5 µM (SK-MEL-5 [20]): 52%
GI50 (MDA-MB-435; read-out: GI50): 295 nM
TGI (MDA-MB-435; read-out: TGI): 1230 nM
GI50 (MDA-MB-435; read-out: pGI50 (converted)): 295 nM
TGI (MDA-MB-435; read-out: pTGI (converted)): 1230 nM
growth at 0.05 µM (SK-OV-3): 85%
